Experimental data taken from PMC5647227 (ACS chemical neuroscience, 2017).
Entries after “also recorded” stand apart in the source; their conditions may differ.

Columns and labels:
hNK1 receptors [1] = target: T1, hNK1 receptors (Homo sapiens, UniProt P25103); test: [3H]Substance-P competition binding assay, hNK1-CHO membranes
hNK1 receptors [2] = target: T1, hNK1 receptors; test: Functional NK1 receptor assay; format: cell-based
MOP receptor [3] = target: MOP receptor (Cavia porcellus, UniProt A0ACM8Q262); test: Guinea pig ileum; format: biochemical; conditions: read-out: GPI IC50; representative of MOP receptor activation
MOP receptor (Cavia porcellus, UniProt A0ACM8Q262), sequence (A0ACM8Q262 1-400): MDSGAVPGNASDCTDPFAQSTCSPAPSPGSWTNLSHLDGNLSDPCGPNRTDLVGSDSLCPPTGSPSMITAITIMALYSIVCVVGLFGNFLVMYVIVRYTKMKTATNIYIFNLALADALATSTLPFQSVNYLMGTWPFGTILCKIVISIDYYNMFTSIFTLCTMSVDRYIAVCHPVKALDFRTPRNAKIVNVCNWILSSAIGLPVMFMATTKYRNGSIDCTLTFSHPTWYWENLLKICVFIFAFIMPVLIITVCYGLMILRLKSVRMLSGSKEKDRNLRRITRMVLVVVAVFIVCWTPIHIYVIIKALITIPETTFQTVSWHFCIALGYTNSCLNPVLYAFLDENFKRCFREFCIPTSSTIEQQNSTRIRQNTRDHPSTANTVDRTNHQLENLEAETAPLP

DOP receptor [4] = target: DOP receptor (Mus musculus, UniProt P32300); test: Mouse vas deferens; format: biochemical
DOP receptor (Mus musculus, UniProt P32300), sequence (P32300 whole entry): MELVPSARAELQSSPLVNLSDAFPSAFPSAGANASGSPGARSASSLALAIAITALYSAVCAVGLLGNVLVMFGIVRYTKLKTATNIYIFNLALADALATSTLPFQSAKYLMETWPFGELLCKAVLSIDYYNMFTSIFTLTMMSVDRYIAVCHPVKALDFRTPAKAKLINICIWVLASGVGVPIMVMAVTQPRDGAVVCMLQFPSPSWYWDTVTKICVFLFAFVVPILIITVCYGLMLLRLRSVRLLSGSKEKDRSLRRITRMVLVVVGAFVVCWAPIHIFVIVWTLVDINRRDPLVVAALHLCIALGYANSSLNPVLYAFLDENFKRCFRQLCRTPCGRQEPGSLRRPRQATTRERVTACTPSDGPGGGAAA

MOP receptor [5] = target: MOP receptor (Rattus norvegicus, UniProt P33535); test: Opioid receptor binding, [3H]DAMGO displacement from rat brain membranes
MOP receptor (Rattus norvegicus, UniProt P33535), sequence (P33535 whole entry): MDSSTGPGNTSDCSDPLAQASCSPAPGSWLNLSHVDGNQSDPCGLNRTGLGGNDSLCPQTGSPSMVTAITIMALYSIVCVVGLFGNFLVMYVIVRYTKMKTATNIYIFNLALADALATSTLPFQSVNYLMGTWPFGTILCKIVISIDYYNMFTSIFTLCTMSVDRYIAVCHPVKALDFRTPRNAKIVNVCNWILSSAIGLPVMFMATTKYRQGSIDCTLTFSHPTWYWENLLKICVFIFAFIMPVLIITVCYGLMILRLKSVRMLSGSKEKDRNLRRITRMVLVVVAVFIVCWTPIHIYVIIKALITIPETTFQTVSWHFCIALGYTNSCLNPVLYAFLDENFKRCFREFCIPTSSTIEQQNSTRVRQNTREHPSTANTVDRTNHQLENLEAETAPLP

DOP receptor [6] = target: DOP receptor (Rattus norvegicus, UniProt P33533); test: Opioid receptor binding, [3H]DSLET displacement from rat brain membranes
DOP receptor (Rattus norvegicus, UniProt P33533), sequence (P33533 whole entry): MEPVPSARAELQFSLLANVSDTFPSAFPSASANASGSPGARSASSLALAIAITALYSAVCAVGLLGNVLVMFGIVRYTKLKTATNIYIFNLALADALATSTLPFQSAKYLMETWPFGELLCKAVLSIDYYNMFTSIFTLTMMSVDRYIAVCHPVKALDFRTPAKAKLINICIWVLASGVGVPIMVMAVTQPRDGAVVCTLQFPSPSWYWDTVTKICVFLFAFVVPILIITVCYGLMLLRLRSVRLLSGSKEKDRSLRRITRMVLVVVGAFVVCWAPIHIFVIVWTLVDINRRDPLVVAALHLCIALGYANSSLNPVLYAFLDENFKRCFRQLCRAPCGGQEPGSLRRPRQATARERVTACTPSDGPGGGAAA

naive mice = test: Tail-flick test, acute pain after i.t. administration; format: in vivo, mouse; conditions: for duration of analgesic effect, tail-flick: 0.1 nmol; for analgesic effect in acute pain model: dose of 1 μg
CCI-exposed mice [7] = test: Von Frey test, tactile hypersensitivity in neuropathic pain model; format: in vivo, mouse; conditions: i.t.; for duration of effect, von Frey test: moderate dose ca. 1 nmol (1 μg)
Summary of the method: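 CCI mice, unanesthetized, received test compound in water for injections intrathecally by lumbar puncture between L5 and L6, in a 5 μL volume. Doses ranged from about 0.1 to 10 nmol/animal. Calibrated nylon monofilaments (0.6–6 g, 6 g cutoff) were applied in serial increments to the hind-paw plantar surface until paw withdrawal, shaking or licking. Testing was done at 30, 90 and 180 min after dosing. Effect was expressed as % MPE.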

CCI-exposed mice [8] = test: Neuropathic pain model, von Frey and cold plate tests taken together; format: in vivo, mouse; conditions: i.t.; for relative analgesic efficacy among hybrids in neuropathic pain model: von Frey and cold plate tests
Summary of the method: (§1)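 CCI mice, unanesthetized, received test compound in water for injections intrathecally by lumbar puncture between L5 and L6, in a 5 μL volume. Doses ranged from about 0.1 to 10 nmol/animal. The cold plate was held at 2 °C and latency to hind-paw lift was timed, with a 30 s cutoff. Testing was done at 30, 90 and 180 min after dosing. Effect was expressed as % MPE.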

CCI-exposed mice [9] = test: Cold plate test, thermal hypersensitivity in neuropathic pain model; format: in vivo, mouse; conditions: i.t.
Summary of the method: as §1

T1 sequence (P25103 whole entry): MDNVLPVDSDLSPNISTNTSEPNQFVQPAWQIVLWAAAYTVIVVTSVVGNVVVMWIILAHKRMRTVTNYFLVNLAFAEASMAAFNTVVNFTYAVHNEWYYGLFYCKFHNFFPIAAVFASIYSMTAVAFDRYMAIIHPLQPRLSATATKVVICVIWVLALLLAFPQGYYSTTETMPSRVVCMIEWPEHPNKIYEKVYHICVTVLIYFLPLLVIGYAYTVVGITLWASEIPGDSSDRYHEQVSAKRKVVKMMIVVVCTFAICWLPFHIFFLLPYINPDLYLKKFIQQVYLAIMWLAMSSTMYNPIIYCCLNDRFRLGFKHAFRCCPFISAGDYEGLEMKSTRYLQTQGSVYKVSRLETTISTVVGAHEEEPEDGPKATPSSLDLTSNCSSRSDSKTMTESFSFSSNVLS

Row | Molecule | Ki (hNK1 receptors [1]) | Kb (hNK1 receptors [2]) | IC50 (MOP receptor [3]) | IC50 (DOP receptor [4]) | Ki (MOP receptor [5]) | Ki (DOP receptor [6]) | further results
1 | Cc1cc(O)cc(C)c1C[C@H](N)C(=O)N[C@H](CCCNC(=N)N)C(=O)N[C@H]1Cc2ccccc2CN(CCC(=O)N(Cc2cc(C(F)(F)F)cc(C(F)(F)F)c2)C2CC2)C1=O [Compound 6, H-Dmt-D-Arg-Aba-β-Ala-NcPr-3′,5′-(CF3)2-Bn] | 735 nM | 4370 nM | 18 nM | 16 nM | 47 nM | 190 nM | –
2 | Cc1cc(O)cc(C)c1C[C@H](N)C(=O)N[C@H](CCCNC(=N)N)C(=O)N[C@H]1Cc2ccccc2CN(CCC(=O)N(Cc2ccccc2)C2CC2)C1=O [Compound 7, H-Dmt-D-Arg-Aba-β-Ala-NcPr-Bn] | 520 nM | 6310 nM | 19 nM | 6.6 nM | 2.7 nM | 66 nM | –
3 | Cc1cc(O)cc(C)c1C[C@H](N)C(=O)N[C@H](CCCNC(=N)N)C(=O)N[C@H]1Cc2ccccc2CN(CC(=O)N(Cc2ccccc2)C2CC2)C1=O [Compound 8, H-Dmt-D-Arg-Aba-Gly-NcPr-Bn] | 95 nM | 3160 nM | 10 nM | 11.2 nM | 0.3 nM | 68 nM | –
4 | Cc1cc(O)cc(C)c1C[C@H](N)C(=O)N[C@H](CCCNC(=N)N)C(=O)N[C@H]1Cc2ccccc2CN(CCC(=O)N2Cc3ccccc3C2)C1=O [Compound 9, H-Dmt-D-Arg-Aba-β-Ala-isoindoline] | > 10000 nM | – | 5 nM | 2.1 nM | 0.2 nM | 16 nM | –
5 | Cc1cc(O)cc(C)c1C[C@H](N)C(=O)N[C@H](CCCNC(=N)N)C(=O)N[C@H]1Cc2ccccc2CN(CC(=O)N2Cc3ccccc3C2)C1=O [Compound 10, H-Dmt-D-Arg-Aba-Gly-isoindoline] | 3500 nM | 692000 nM | 7.3 nM | 8 nM | 0.06 nM | 81 nM | –
6 | COc1ccccc1CN(C)C(=O)CN1Cc2ccccc2C[C@H](NC(=O)[C@@H](CCCNC(=N)N)NC(=O)[C@@H](N)Cc2c(C)cc(O)cc2C)C1=O [Compound 11, H-Dmt-D-Arg-Aba-Gly-NMe-2′-OMe-Bn] | 501 nM | 14500 nM | 5 nM | 2.4 nM | 0.9 nM | 26 nM | –
7 | Cc1cc(O)cc(C)c1C[C@H](N)C(=O)N[C@H](CCCNC(=N)N)C(=O)N[C@H]1Cc2ccccc2CN(CCC(=O)N(C)Cc2ccc3ccccc3c2)C1=O [Compound 12, H-Dmt-D-Arg-Aba-β-Ala-NMe-2′-methylenenaphthyl] | 612 nM | 97.7 nM | 9 nM | 4 nM | 0.4 nM | 44 nM | duration of analgesic effect, tail-flick (naive mice): up to 180 min after administration; analgesic effect, tail-flick (naive mice; doses raised up to ca. 10 nmol): 60–70 % MPE; duration of effect, von Frey test (CCI-exposed mice [7]): not observable 180 min after administration; relative analgesic efficacy among hybrids in neuropathic pain model (CCI-exposed mice [8]): weaker in both tests
8 | Cc1cc(O)cc(C)c1C[C@H](N)C(=O)N[C@H](CCCNC(=N)N)C(=O)N[C@H]1Cc2ccccc2CN(CC(=O)N(C)Cc2ccc3ccccc3c2)C1=O [Compound 13, H-Dmt-D-Arg-Aba-Gly-NMe-2′-methylenenaphthyl] | 709 nM | 3630 nM | 3 nM | 10 nM | 2.8 nM | 228 nM | duration of analgesic effect, tail-flick (naive mice): up to 180 min after administration; analgesic effect, tail-flick (naive mice; doses raised up to ca. 10 nmol): 60–70 % MPE; effect in attenuating acute pain (naive mice; measured at three time points after administration): ~ 60 % MPE; response threshold, von Frey test (CCI-exposed mice [7]; lowest tested dose 0.1 nmol): ca. 70 % MPE; duration of effect, von Frey test (CCI-exposed mice [7]): not observable 180 min after administration; influence on response, cold plate test (CCI-exposed mice [9]; 0.1 nmol): did not significantly influence the response; effect at 180 min, cold plate test (CCI-exposed mice [9]; highest dose 10 nmol): provided an effect at 180 min after administration; relative analgesic efficacy among hybrids in neuropathic pain model (CCI-exposed mice [8]): most efficient analgesic in both tests
9 | H-Dmt-D-Arg-Aba-Gly-NH2 [Compound 1] | – | – | – | – | – | – | lowest dose raising latency of response to thermal stimuli, tail-flick (naive mice): 0.0013 nmol; analgesic effect in acute pain model (naive mice): ~100 % MPE; analgesic effect in acute pain model (naive mice; at 180 min after administration): > 80 % MPE; analgesic effect, tail-flick (naive mice; highest dose tested 1.3 nmol, lasting up to 180 min): ~100 % MPE; lowest efficacious dose in acute pain model (naive mice; p < 0.05 vs vehicle): 0.001 nmol/5 μL/animal; analgesic effect, von Frey test (CCI-exposed mice [7]; at 30 min): ca. 40 % MPE; analgesic effect, von Frey test (CCI-exposed mice [7]; maximum over doses): ≤ 40 % MPE
10 | H-Dmt-D-Arg-Aba-Gly-NMe-3′,5′-(CF3)2-Bn [Compound 3, reference compound] | – | – | – | – | – | – | tail-flick effect compared with parent compound (naive mice): weaker than its parent compound; response latency / alleviation of hypersensitivity in neuropathic pain model (CCI-exposed mice [8]; test not specified or both tests): ca. 60 % MPE
11 | H-Dmt-D-Arg-Aba-β-Ala-NH2 [Compound 2] | – | – | – | – | – | – | analgesic effect, tail-flick (naive mice; highest dose tested 1 nmol): ≤ 80 % MPE; influence on response threshold, von Frey test (CCI-exposed mice [7]): no influence on the response threshold; also recorded: not efficacious at all; analgesic effect, cold plate test (CCI-exposed mice [9]; maximum over doses): no more than 20 % MPE
